PKD1 kinase inh: blocks activity of human protein kinase D1 | hit rate 0.056% among 200,000 | inhibition, % (test concentration not listed) | AID 797 | PKD1 kinase fluorescence polarization assay | Q15139
L major viab: Leishmania major promastigote growth inhibition; AID 1063; hit rate 9% among 200,000; Leishmania major promastigotes, resazurin fluorescence viability; inhibition, % at 10 µM;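 note: promastigotes grown with compound for 44 hours at 28 °C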
Wee1 degr inh: blocks degradation of human Wee1 kinase; AID 1321; reporter increase, % at 5 µM; hit rate 1.2% among 220,000; HeLa Luc-Wee1K328M stability, luciferase luminescence; 100% = proteasome inhibitor MG132 effect; P30291;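 active = activation above the mean of all tested compounds plus 3 SD, set per screening run, cut at about 8.8% in these data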;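 note: cells exposed to compound for 20 h before luminescence read; 0% = DMSO alone and 100% = MG132 at 30 µM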
Target sequence (P30291 whole entry K328M): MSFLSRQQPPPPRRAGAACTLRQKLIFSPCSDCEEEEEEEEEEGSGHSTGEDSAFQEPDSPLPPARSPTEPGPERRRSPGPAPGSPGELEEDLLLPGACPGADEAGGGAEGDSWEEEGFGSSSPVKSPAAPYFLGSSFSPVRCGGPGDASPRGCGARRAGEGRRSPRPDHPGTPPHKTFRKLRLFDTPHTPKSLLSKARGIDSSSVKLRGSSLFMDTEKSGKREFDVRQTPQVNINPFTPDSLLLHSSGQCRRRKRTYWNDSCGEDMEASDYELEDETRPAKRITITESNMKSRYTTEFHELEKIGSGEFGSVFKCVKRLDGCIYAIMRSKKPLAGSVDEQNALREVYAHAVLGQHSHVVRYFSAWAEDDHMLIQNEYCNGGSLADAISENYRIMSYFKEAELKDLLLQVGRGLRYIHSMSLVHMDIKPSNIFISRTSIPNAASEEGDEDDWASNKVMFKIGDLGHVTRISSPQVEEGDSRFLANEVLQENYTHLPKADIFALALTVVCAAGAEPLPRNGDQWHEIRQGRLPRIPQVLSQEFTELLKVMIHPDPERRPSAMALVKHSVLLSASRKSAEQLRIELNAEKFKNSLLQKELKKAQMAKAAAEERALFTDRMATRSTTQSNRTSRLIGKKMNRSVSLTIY
Rad51 HR inh: blocks human Rad51 in homologous recombination; AID 1385; inhibition, % at 10 µM; hRad51 DNA strand exchange, fluorescence dequenching; hit rate 0.085% among 200,000; Q06609;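 active = inhibition above 40% at the single screening dose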;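 note: 0% = DMSO control wells and 100% = blanks with heterologous ssDNA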
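Material: human Rad51–ssDNA filaments; Probe or stimulus: labelled 47-mer dsDNA for strand exchange; Doses: single 10 µM dose; Incubation: 37 °C 15-min filament assembly, 30-min compound preincubation, 15-min exchange; Technique: FRET fluorescence dequenching, excitation 485 nm, emission 520 nm; Measure: Fluorescence-based percent inhibition, control- and blank-normalised; Benchmarks: plate control and blank wells.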
Arbovirus anti: antivirals against arbovirus infection; arbovirus infection cell-based antiviral screen; inhibition, % at 10 µM; hit rate 0.37% among 200,000; AID 1251; in the data active = inhibition above about 30%
CHOP inh: inhibitors of CHOP induction in ER stress response; CHO-K1 CHOP-promoter luciferase, tunicamycin-induced, 15-18 h; inhibition, % at 10 µM; hit rate 3.8% among 220,000; AID 2732;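 active = compounds that reduced the stress-induced luciferase reporter signal by more than about 70% of percent inhibition, limit read from the data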;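 note: 0% = tunicamycin plus vehicle and 100% = wells without tunicamycin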
Wee1 degr conf: confirmation of human Wee1 degradation inhibitors. shares compounds with Wee1 degr inh. HeLa Luc-Wee1K328M degradation, luminescence; vehicle 0%, proteasome-blocked wells 100%. activation, % at 5 µM. hit rate 4% among 1,100. AID 1410; in the data active = activation above about 8.9%
Numbers without * were called inactive; nt = not tested or not shown. The list is not random: actives were taken first. Their share in the collection is about 12%. Cut-off read from the data, not from the text of the source, unless noted: active = inhibition above about 50%; inactive = the rest.

SMILES | PKD1 kinase inh | L major viab | Wee1 degr inh | Rad51 HR inh | Arbovirus anti | CHOP inh | Wee1 degr conf
NS(=O)(=O)c1ccc(NC(=O)CN2C(=O)c3ccccc3C2=O)cc1 | nt | nt | 19* | 19 | nt | 0 | -2
O=C(CCc1n[nH]c(=O)[nH]c1=O)Nc1cccc([N+](=O)[O-])c1 | -4 | -3 | 13* | 31 | -2 | -8 | -2
CC(C)=CC(=O)N1CCC(N2CCC(C(=O)N3CCOCC3)CC2)CC1 | -2 | -2 | -2 | 6 | 6 | 14 | nt
CCN(CC)CC(=O)NN(Cc1ccccc1)c1ccccc1 | nt | nt | 11* | 10 | nt | 9 | 2
Cc1ccc2[nH]c(C(=O)NN=C3CCCCC3)c(-c3ccccc3)c2c1 | -4 | 16 | 16* | 5 | -6 | 65 | 4
S=C(Nc1cccc(Cl)c1)N1CCN(Cc2ccccc2)CC1 | 5 | 23 | 11* | nt | 14 | 15 | 4
Cc1cccc(C(=O)NCC(=O)OCC(=O)N2CCc3ccccc32)c1 | 3 | -1 | 13* | -6 | 7 | 9 | 0
Cc1ccc(C(=O)NC2CC(C)(C)NC(C)(C)C2)cc1C | -4 | 2 | 12* | -10 | 2 | 6 | -5
CC(=O)n1c(Cl)c(NC(=O)CCl)c2ccccc21 | -8 | 41 | 1 | 9 | 8 | -75 | nt
Cc1ccc(-n2cc(CN3CCNC(=O)CC3)c(-c3ccc(F)cc3)n2)cc1 | nt | nt | -2 | nt | nt | 12 | nt
Cc1ccc(/C=C/C(=O)OCc2nc(N)nc(Nc3ccccc3C)n2)o1 | -2 | -7 | 13* | -4 | 1 | 9 | -2
CCOC(=O)c1c(NC(=O)COC(=O)c2cc(OC)c(OC)cc2[N+](=O)[O-])sc(C)c1C | -2 | 8 | -2 | -2 | -14 | 27 | nt
COc1cc(C2=NOC(C(=O)NCc3cccs3)C2)cc(OC)c1OC (stereo unspecified) | 0 | -4 | 11* | -4 | 1 | nt | 15*
CCN(CC)CCCn1c(=S)[nH]c2ncccc2c1=O | 0 | -1 | -3 | -4 | -1 | -6 | nt
COc1ccc(Cl)cc1NC(=O)CCN1CCN(C)CC1 | -7 | 0 | -2 | -1 | 13 | -10 | nt
COc1ccc(-c2cc(C(F)(F)F)nc(SCC(N)=O)n2)cc1 | -13 | -1 | -2 | 4 | -2 | 19 | nt
CCOC(=O)C1CCN(C(=O)c2oc3ccc(S(=O)(=O)N4CC(C)CC(C)C4)cc3c2C)CC1 (stereo unspecified) | -5 | 24 | 11* | -6 | 14 | 54 | -2
CNc1nc(-c2ccc3c(c2)CCN3C(=O)c2ccccc2F)cs1 | -6 | 0 | 11* | 5 | -21 | 0 | 7
CC(C)C1OC2(C)OC(=N)C1(C#N)C(C#N)(C#N)C2c1ccccc1 (stereo unspecified) | -7 | 12 | 17* | -16 | 1 | -84 | -2
O=C(C1=NN[C@@H]2C(=O)N(Cc3ccccc3)C(=O)[C@H]12)c1ccc(F)cc1 | nt | nt | 11* | 12 | nt | 14 | -3
CCOC(=O)Cn1c(C(C)=O)nc2ccccc21 | -7 | -4 | 12* | -6 | 7 | 21 | 0
CC(C1CC1)N(Cc1ccccc1)C(=O)NC(=O)c1ccc(F)cc1 (stereo unspecified) | 0 | 18 | 34* | -10 | -1 | -8 | 0
O=S(=O)(Nc1ncccn1)c1ccc(NC(=S)NCc2cccnc2)cc1 | 9 | -7 | -2 | nt | 3 | 38 | nt
O=C(CSCc1cccc(Br)c1)NC1CC1 | -7 | -4 | 8 | -5 | 1 | 9 | nt
CC(=O)Nc1cc2c(cc1NC(=O)Cn1nnc(-c3ccc(C)o3)n1)OCCO2 | -12 | 0 | 2 | -9 | 1 | 21 | nt
CN(CC(=O)Nc1ccc(N2CCOCC2)cc1)CC(=O)Nc1ccc(Cl)cc1[N+](=O)[O-] | 4 | -1 | -2 | -5 | 2 | 18 | nt
CN(C)S(=O)(=O)c1cccc(NC(=O)CCNC(=O)c2ccccc2Cl)c1 | 7 | -11 | 0 | -12 | 1 | 2 | nt
COc1ccccc1-c1nnc(SCC(=O)N2CCOCC2)o1 | -6 | -10 | 11* | -3 | 1 | -8 | 3
O=[N+]([O-])c1ccc(COc2ccc(Br)cc2CN2CCOCC2)cc1 | 13 | 4 | -2 | -4 | -5 | 12 | nt

Compound activity deposited in PubChem by several laboratories.
